Assay outcomes deposited in PubChem by Broad Institute.
In the library only some 3.3% were active in any assay of this set; here they are far more common.
E-selectin induc = E-selectin induction on HUVECs. P16581. HUVEC E-selectin immunofluorescence imaging; normalized: neutral wells 0, TNF-alpha wells 100. activation, % at 7.58 µM. actives 0.37% (n = 260,000). AID 686992;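 active means mean E-selectin-positive cell signal at least 10% of the positive control, reached in at least 60% of replicates, without over 20% cell loss; inconclusive means no rule given, readout overlaps actives, possibly toxicity-flagged; inactive means the rest, including those meeting only one limit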
Target sequence (P16581 whole entry, looked up): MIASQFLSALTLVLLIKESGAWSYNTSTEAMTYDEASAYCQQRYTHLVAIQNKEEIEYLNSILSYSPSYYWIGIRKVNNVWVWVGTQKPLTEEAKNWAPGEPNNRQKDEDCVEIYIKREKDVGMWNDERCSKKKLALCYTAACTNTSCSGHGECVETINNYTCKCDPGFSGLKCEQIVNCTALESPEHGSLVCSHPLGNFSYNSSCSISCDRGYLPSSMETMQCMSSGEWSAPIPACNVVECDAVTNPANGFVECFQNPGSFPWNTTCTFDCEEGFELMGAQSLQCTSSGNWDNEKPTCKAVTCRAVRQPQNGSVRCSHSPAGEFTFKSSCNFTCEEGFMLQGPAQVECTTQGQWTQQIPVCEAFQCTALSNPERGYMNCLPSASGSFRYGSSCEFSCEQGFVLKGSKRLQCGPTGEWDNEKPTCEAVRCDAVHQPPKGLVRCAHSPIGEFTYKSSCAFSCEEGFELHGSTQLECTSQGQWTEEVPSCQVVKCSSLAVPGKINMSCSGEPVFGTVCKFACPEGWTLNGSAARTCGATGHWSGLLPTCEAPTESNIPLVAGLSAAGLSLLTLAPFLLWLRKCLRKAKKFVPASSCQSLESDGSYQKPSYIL
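System: HUVEC, human umbilical vein endothelial cells; quantity: 3,000 cells/well; buffer or medium: EGM-2 medium, gelatin-coated wells; dosing: single-point compound dose; detection: immunofluorescence imaging; evaluation: % PE-positive cells; benchmarks: TNF-alpha, DMSO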
PglD inh = PglD (C. jejuni) enzyme inhibition; purified PglD enzyme, DTNB colorimetric CoA detection; actives 0.098% (n = 360,000); inhibition, % at 12.5 µM; in the data active means inhibition above about 16%, passing the limit was not always enough; inconclusive means no clear call, values can overlap the other calls
Xi reactivation = X-chromosome reactivation activator. XiGFP mouse fibroblasts, % GFP-positive cells imaging, 3 d; cells co-treated with 5-aza-dC sensitizer; scaled so ellipticine positive control = 100%. activation, % at 7.58 µM. actives 0.055% (n = 360,000);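 active means mean normalized replicate activation at least 10% and every replicate at or above 10%; inconclusive means only one of the two criteria met; inactive means mean below 10% and not all replicates reach 10%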;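 further: 0% = median of on-plate neutral control wells and 100% = ellipticine 6 µM median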
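System: SV40-immortalized XiGFP fibroblast cells, line 68-5-11 / Incubation: 3-day compound exposure, then 15 min fixation at room temperature / Compound: single concentration per compound, delivered by pin transfer / Buffer or medium: DMEM plus 5-aza-dC sensitizer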
FGF22 binding = shifts melting point of recombinant human FGF22. Q9HCT0. recombinant FGF22 thermal shift, SYPRO orange fluorescence; percent of sucrose octasulfate shift, DMSO zero. activity (Tm shift, normalised), % at 9.99 µM. actives 1.5% (n = 340,000). AID 651658;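 active means mean Tm shift, scaled 0 neutral to 100 positive control, at about 1.3% or above, every replicate too, limit read from the data; inconclusive means no clear call, values can overlap the other calls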
Statin myotox sup = suppression of simvastatin myotoxicity. C2C12 myotubes + simvastatin, ATP luminescence, 48 h; scaled: DMSO 0, geranylgeraniol control 100. rescue of ATP level, % at 7.49 µM. actives 0.78% (n = 330,000). AID 602340;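 active means mean ATP rescue above about 67%, or every replicate alone reaching that limit, limit read from the data, passing the limit was not always enough; inconclusive means no clear call, values can overlap the other calls; inactive means mean under the limit and some replicate under it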;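 further: myotubes were challenged with 10 µM simvastatin during compound exposure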
DENV2 CPE = inhibitors of DENV2 cytopathic effect; DENV2-infected cells, cytopathic effect rescue, plate reader; actives 1.7% (n = 350,000); CPE inhibition, % at 9.99 µM; AID 651640; in the data active means CPE inhibition above about 20%, passing the limit was not always enough; inconclusive means no clear call, values can overlap the other calls; tested in BHK-21 cells;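 further: 0% = median of neutral control wells and 100% = median of positive control wells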
* = called active by the depositor.

Screening C=CCn1c(-c2csc(-c3ccccc3)n2)n[nH]c1=S returned PglD inh 5 and Statin myotox sup 77*.
CCCC[n+]1c(C)sc2cc(OC)ccc21 was read as Xi reactivation 0, FGF22 binding 0 and DENV2 CPE 7.
For COCC(=O)Nc1ccc2c(c1)C(=O)N(C)C[C@H](OC)[C@@H](C)CN(C(C)=O)[C@H](C)CO2 the results were E-selectin induc 0, PglD inh -3, Xi reactivation 0, FGF22 binding 0, Statin myotox sup 19 and DENV2 CPE 4.
Screening COc1cc(S(=O)(=O)Nc2ncccc2C)c(OC)cc1Cl returned PglD inh 2 and Statin myotox sup 121*.
For CCOc1ccccc1C=C1SC(=S)NC1=O the results were E-selectin induc 0, PglD inh 0, Xi reactivation 0, FGF22 binding 0, Statin myotox sup -27 and DENV2 CPE 35*.
`COc1ccc(S(=O)(=O)Nc2ccc3c(c2)CC(=O)N([C@H](C)CO)C[C@H](C)[C@H](CN(C)C(=O)NC2CCCCC2)O3)cc1` gave E-selectin induc 76*, PglD inh -1, Xi reactivation 0, FGF22 binding 0, Statin myotox sup -17 and DENV2 CPE 16.
Screening CC(C)NC(=O)NCC[C@H]1CC[C@@H](NC(=O)CCN2CCCCC2)[C@@H](CO)O1 returned E-selectin induc 0, PglD inh 0, Xi reactivation 0, FGF22 binding 0, Statin myotox sup -6 and DENV2 CPE -1.
For O=C(CCNC(=O)c1ccc(Br)cc1)NNC(=O)c1ccccc1 the results were E-selectin induc 1, PglD inh -6, Xi reactivation 0, FGF22 binding 43*, Statin myotox sup -2 and DENV2 CPE 1.
O=C(O)c1c(-c2ccccc2)c(-c2ccccc2)nc2ccccc12 was read as Xi reactivation 0, FGF22 binding 43*, Statin myotox sup 0 and DENV2 CPE -2.
`COc1cccc(NC(=O)Cn2c(=O)n(C)c(=O)c3sc4c(c32)COC(C)(C)C4)c1` gave PglD inh 0, Xi reactivation 0, FGF22 binding 0, Statin myotox sup 136* and DENV2 CPE 19.
For CCOc1ccc2ncc(S(=O)(=O)c3ccc(C)cc3)c(N3CCC4(CC3)OCCO4)c2c1 the results were E-selectin induc 140*, PglD inh 5, Xi reactivation 1, FGF22 binding -1 and DENV2 CPE 5.
COc1ccc2c3c(n(C)c2c1)[C@H](CO)N(C(=O)Nc1ccc(F)cc1)CC31CCN(C(=O)CN2CCOCC2)CC1 was read as E-selectin induc 0, Xi reactivation 0, FGF22 binding 0 and DENV2 CPE -1.
Screening O=C(Cc1cccnc1)N[C@@H]1CC[C@@H](CCn2cc(Cc3ccccc3)nn2)O[C@H]1CO returned E-selectin induc 0, PglD inh 1, Xi reactivation 0, FGF22 binding 0, Statin myotox sup 0 and DENV2 CPE 5.
CC(C)COCC(O)CCC(=O)NNC(=S)Nc1ccccc1 (stereo not given) was read as Xi reactivation 0, FGF22 binding 0 and DENV2 CPE 94*.
Screening CCC(=O)N(C)C[C@@H]1Oc2ncc(C#Cc3ccccc3)cc2C(=O)N([C@H](C)CO)C[C@@H]1C returned E-selectin induc 0, PglD inh 1, Xi reactivation -1, FGF22 binding 0, Statin myotox sup 6 and DENV2 CPE 7.
For O=C(Cc1c(F)cccc1Cl)NCCN1CCOCC1 the results were PglD inh 1, Xi reactivation 0, FGF22 binding 43*, Statin myotox sup 4 and DENV2 CPE 1.
For COc1cc(S(=O)(=O)N2CCN(c3ccccc3)CC2)ccc1Cl the results were PglD inh 3, FGF22 binding 1, Statin myotox sup 0 and DENV2 CPE 13.
